Results reported in ChEMBL document CHEMBL5696442, “Discovery of type II inhibitors of TGFβ-activated kinase 1 (TAK1) and mitogen-activated protein kinase kinase kinase kinase 2 (MAP4K2)” (J Med Chem, 2015).

Columns and labels:
[1] = target: Mitogen-activated protein kinase kinase kinase 12 (Homo sapiens) (UniProt Q12852); test: Inhibition of DLK Lys2 labeling site harbouring in human A-375 cells at 0.5 uM by KiNativ Profiling analysis relative to control
[2] = target: Maternal embryonic leucine zipper kinase (Homo sapiens) (UniProt Q14680); test: Inhibition of MELK (unknown origin) at 1 uM by Ambit Kinomescan binding assay relative to control; values are per cent of control
[3] = target: Mitogen-activated protein kinase kinase kinase kinase 4 (Homo sapiens, UniProt O95819); test: Inhibition of MAP4K4 (unknown origin) at 1 uM by Ambit Kinomescan binding assay relative to control
[4] = target: Fibroblast growth factor receptor 1 (Homo sapiens) (UniProt P11362); test: Inhibition of FGFR1 (unknown origin) at 1 uM by Ambit Kinomescan binding assay relative to control; values are per cent of control
[5] = target: Dual specificity tyrosine-phosphorylation-regulated kinase 2 (Homo sapiens) (UniProt Q92630); test: Inhibition of DYRK2 (unknown origin) at 1 uM by Ambit Kinomescan binding assay relative to control; values are per cent of control
[6] = target: 5'-AMP-activated protein kinase catalytic subunit alpha-1 (Homo sapiens) (UniProt Q13131); test: Inhibition of AMPKa1 Lys2 labeling site in human A-375 cells at 0.05 uM by KiNativ Profiling analysis relative to control; type: cell-based
[7] = target: Calcium/calmodulin-dependent protein kinase kinase 2 (Homo sapiens) (UniProt Q96RR4); test: Inhibition of CaMKK2 Lys1 labeling site in human A-375 cells at 0.05 uM by KiNativ Profiling analysis relative to control; type: cell-based
[8] = target: Dual specificity mitogen-activated protein kinase kinase 2 (Homo sapiens) (UniProt P36507); test: Inhibition of MEK2 (unknown origin) at 1 uM by Ambit Kinomescan binding assay relative to control; values are per cent of control
[9] = target: 5'-AMP-activated protein kinase catalytic subunit alpha-2 (Homo sapiens) (UniProt P54646); test: Inhibition of AMPKa2 Lys1 labeling site in human A-375 cells at 0.5 uM by KiNativ Profiling analysis relative to control; type: cell-based
How it was run: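 Live A375 melanoma cells were treated with compound at 5 or 0.5 μM, then lysed. The lysates were labeled with a lysine-reactive ATP or ADP-biotin probe. Kinase protection from probe labeling was measured by KiNativ.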

[10] = system: Tyrosine-protein kinase ABL1 (Homo sapiens), P00519 [Q252H]; test: Inhibition of nonphosphorylated ABL1 Q252H mutant (unknown origin) at 1 uM by Ambit Kinomescan binding assay relative to control
[11] = target: Dual specificity testis-specific protein kinase 1 (Homo sapiens) (UniProt Q15569); test: Inhibition of TESK1 (unknown origin) at 1 uM by Ambit Kinomescan binding assay relative to control
[12] = target: Receptor-type tyrosine-protein kinase FLT3 (Homo sapiens) (UniProt P36888); test: Inhibition of FLT3 (unknown origin) at 1 uM by Ambit Kinomescan binding assay relative to control; values are per cent of control
[13] = target: Cyclin-dependent kinase 8/19 (Homo sapiens) (UniProt P49336+Q9BWU1); test: Inhibition of CDK8/11 K2 labeling site in human Huh-7 cells at 10 uM by KiNativ Profiling analysis relative to control; type: cell-based
[14] = target: RPS6KA1/RPS6KA2/RPS6KA3 (Homo sapiens) (UniProt P51812+Q15349+Q15418); test: Inhibition of RSK1/2/3 Domain 1 K2 labeling site harbouring DLKPENILLDEEGHIK in human Huh-7 cells at 10 uM by KiNativ Profiling analysis relative to control; type: cell-based
[15] = target: Tyrosine-protein kinase CSK (Homo sapiens, UniProt P41240); test: Inhibition of CSK ACT labeling site harbouring VSDFGLTKEASSTQDTGKLPVKWTAPEALR in human Huh-7 cells at 10 uM by KiNativ Profiling analysis relative to control; type: cell-based
[16] = target: DNA-PK/Ku70/Ku85 (Homo sapiens) (UniProt P78527+P12956+P13010); test: Inhibition of DNAPK ATP labeling site harbouring KGGSWIQEINVAEKNWYPR in human Huh-7 cell lysate at 1 uM by KiNativ Profiling analysis relative to control; type: subcellular
[17] = target: Phosphatidylinositol 4,5-bisphosphate 3-kinase catalytic subunit beta isoform (Homo sapiens) (UniProt P42338); test: Inhibition of PIK3CB ATP labeling site harbouring VFGEDSVGVIFKNGDDLR in human Huh-7 cell lysate at 1 uM by KiNativ Profiling analysis relative to control; type: subcellular
[18] = target: Serine/threonine-protein kinase WNK3 (Homo sapiens) (UniProt Q9BYP7); test: Inhibition of Wnk3 ACT labeling site in human Huh-7 cell lysate at 1 uM by KiNativ Profiling analysis relative to control; type: subcellular
[19] = target: Ribosomal protein S6 kinase alpha-3 (Homo sapiens) (UniProt P51812); test: Inhibition of RSK2 domain2 Lys2 labeling site harbouring TVEYLHAQGVVHRDLKPSNILYVDESGNPESIR in human Huh-7 cells at 1 uM by KiNativ Profiling analysis relative to control; type: cell-based
[20] = target: Cyclin-dependent kinase 2 (Homo sapiens) (UniProt P24941); test: Inhibition of CDK2 Lys2 labeling site harbouring VLHRDLKPQNLLINTEGAIK in human Huh-7 cells at 1 uM by KiNativ Profiling analysis relative to control; type: cell-based
[21] = target: T1, Mitogen-activated protein kinase kinase kinase 2 (Homo sapiens) (UniProt Q9Y2U5); test: Inhibition of MAP3K2 Lys1 labeling site in human Huh-7 cells at 1 uM by KiNativ Profiling analysis relative to control; type: cell-based
T1 sequence (whole entry): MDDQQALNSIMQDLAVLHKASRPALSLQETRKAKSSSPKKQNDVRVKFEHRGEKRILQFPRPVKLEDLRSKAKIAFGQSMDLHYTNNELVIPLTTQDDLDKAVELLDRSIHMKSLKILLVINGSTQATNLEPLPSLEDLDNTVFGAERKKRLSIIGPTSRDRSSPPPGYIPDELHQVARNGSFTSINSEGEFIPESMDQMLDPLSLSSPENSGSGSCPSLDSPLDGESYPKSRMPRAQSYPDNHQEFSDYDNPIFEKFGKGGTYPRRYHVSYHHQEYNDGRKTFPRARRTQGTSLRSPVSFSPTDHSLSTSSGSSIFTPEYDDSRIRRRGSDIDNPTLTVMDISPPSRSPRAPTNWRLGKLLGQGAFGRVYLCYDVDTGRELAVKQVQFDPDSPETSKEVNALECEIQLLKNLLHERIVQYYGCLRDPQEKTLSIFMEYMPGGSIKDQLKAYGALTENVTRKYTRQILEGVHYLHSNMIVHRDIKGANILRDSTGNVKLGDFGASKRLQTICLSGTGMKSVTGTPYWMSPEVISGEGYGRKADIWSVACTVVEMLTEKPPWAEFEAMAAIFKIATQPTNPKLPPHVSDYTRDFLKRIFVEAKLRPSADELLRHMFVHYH

Sequence of Ribosomal protein S6 kinase alpha-3 (Homo sapiens) (P51812 whole entry, the tested form may be a part): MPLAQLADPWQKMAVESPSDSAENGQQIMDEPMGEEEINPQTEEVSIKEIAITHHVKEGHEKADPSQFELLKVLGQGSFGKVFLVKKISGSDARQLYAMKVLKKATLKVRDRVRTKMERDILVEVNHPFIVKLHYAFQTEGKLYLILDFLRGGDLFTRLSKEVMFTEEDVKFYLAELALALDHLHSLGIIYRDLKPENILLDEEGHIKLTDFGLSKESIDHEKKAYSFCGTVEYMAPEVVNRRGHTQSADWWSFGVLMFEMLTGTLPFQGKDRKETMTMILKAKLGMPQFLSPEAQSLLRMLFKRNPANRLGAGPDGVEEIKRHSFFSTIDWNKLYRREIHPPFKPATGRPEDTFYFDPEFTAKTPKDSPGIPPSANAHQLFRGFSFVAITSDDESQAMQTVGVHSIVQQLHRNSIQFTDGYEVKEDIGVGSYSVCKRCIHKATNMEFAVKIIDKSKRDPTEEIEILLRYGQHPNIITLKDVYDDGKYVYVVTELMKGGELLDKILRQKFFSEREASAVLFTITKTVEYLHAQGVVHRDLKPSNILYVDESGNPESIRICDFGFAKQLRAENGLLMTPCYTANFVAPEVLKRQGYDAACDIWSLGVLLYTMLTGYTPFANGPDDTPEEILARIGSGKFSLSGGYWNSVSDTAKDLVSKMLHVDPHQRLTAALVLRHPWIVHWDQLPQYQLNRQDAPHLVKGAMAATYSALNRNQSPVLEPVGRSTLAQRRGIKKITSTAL
Sequence of RPS6KA1/RPS6KA2/RPS6KA3 (Homo sapiens) (P51812 whole entry, looked up): as the sequence (P51812 whole entry, the tested form may be a part) above
Sequence of RPS6KA1/RPS6KA2/RPS6KA3 (Homo sapiens) (Q15349 whole entry, looked up): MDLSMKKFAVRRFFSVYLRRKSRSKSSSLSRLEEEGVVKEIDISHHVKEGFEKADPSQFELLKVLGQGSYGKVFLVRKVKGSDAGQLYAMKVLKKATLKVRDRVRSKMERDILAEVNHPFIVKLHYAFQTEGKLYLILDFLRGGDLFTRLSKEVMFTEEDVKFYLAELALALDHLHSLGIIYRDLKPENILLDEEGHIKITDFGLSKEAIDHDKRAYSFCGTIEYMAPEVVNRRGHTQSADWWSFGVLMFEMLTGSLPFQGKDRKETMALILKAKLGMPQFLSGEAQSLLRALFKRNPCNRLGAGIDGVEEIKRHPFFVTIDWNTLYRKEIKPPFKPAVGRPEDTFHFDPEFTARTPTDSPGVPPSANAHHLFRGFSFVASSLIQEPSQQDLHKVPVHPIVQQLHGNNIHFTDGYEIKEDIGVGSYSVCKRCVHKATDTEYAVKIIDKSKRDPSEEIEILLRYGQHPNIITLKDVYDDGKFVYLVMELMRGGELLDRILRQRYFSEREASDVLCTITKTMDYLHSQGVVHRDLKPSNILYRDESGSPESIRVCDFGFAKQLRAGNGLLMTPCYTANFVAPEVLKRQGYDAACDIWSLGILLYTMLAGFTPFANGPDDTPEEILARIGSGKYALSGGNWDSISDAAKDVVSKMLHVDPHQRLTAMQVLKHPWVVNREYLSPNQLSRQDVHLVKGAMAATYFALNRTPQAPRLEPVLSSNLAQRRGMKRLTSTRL
Sequence of RPS6KA1/RPS6KA2/RPS6KA3 (Homo sapiens) (Q15418 whole entry, looked up): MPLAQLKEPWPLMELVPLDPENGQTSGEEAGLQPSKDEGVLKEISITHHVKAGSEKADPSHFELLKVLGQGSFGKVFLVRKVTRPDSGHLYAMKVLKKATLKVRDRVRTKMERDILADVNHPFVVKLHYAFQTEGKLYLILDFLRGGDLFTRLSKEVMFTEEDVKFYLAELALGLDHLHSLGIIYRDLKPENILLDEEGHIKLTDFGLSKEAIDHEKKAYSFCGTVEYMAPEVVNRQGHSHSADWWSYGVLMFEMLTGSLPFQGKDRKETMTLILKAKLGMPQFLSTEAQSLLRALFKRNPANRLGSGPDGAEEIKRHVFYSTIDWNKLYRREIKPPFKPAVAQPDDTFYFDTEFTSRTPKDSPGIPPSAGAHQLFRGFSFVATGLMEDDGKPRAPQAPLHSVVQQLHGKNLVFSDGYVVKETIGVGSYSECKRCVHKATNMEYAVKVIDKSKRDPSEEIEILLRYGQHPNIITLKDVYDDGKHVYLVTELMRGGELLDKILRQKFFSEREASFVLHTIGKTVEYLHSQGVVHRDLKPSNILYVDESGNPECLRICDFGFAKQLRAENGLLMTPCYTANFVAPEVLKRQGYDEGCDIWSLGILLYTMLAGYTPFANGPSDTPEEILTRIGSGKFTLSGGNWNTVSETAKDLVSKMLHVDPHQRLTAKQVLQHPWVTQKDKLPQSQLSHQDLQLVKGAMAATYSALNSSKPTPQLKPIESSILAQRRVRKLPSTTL
Sequence of Calcium/calmodulin-dependent protein kinase kinase 2 (Homo sapiens) (Q96RR4 2-588 limits assumed): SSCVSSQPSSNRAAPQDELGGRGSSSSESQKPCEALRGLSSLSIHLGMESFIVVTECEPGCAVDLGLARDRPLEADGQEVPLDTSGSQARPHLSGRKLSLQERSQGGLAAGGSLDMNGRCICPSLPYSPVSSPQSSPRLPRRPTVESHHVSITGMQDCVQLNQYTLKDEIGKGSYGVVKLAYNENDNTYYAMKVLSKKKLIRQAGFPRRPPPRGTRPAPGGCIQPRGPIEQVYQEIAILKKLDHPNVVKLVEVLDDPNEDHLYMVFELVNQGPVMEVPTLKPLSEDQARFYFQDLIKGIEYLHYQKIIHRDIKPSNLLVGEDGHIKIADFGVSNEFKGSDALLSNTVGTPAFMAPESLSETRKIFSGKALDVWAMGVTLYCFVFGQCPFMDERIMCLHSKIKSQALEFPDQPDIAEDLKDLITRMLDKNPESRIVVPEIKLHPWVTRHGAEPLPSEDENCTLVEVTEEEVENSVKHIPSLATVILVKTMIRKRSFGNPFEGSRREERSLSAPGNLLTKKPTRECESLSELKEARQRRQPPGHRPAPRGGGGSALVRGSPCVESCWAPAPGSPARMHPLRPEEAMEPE
Sequence of Serine/threonine-protein kinase WNK3 (Homo sapiens) (Q9BYP7 whole entry, the tested form may be a part): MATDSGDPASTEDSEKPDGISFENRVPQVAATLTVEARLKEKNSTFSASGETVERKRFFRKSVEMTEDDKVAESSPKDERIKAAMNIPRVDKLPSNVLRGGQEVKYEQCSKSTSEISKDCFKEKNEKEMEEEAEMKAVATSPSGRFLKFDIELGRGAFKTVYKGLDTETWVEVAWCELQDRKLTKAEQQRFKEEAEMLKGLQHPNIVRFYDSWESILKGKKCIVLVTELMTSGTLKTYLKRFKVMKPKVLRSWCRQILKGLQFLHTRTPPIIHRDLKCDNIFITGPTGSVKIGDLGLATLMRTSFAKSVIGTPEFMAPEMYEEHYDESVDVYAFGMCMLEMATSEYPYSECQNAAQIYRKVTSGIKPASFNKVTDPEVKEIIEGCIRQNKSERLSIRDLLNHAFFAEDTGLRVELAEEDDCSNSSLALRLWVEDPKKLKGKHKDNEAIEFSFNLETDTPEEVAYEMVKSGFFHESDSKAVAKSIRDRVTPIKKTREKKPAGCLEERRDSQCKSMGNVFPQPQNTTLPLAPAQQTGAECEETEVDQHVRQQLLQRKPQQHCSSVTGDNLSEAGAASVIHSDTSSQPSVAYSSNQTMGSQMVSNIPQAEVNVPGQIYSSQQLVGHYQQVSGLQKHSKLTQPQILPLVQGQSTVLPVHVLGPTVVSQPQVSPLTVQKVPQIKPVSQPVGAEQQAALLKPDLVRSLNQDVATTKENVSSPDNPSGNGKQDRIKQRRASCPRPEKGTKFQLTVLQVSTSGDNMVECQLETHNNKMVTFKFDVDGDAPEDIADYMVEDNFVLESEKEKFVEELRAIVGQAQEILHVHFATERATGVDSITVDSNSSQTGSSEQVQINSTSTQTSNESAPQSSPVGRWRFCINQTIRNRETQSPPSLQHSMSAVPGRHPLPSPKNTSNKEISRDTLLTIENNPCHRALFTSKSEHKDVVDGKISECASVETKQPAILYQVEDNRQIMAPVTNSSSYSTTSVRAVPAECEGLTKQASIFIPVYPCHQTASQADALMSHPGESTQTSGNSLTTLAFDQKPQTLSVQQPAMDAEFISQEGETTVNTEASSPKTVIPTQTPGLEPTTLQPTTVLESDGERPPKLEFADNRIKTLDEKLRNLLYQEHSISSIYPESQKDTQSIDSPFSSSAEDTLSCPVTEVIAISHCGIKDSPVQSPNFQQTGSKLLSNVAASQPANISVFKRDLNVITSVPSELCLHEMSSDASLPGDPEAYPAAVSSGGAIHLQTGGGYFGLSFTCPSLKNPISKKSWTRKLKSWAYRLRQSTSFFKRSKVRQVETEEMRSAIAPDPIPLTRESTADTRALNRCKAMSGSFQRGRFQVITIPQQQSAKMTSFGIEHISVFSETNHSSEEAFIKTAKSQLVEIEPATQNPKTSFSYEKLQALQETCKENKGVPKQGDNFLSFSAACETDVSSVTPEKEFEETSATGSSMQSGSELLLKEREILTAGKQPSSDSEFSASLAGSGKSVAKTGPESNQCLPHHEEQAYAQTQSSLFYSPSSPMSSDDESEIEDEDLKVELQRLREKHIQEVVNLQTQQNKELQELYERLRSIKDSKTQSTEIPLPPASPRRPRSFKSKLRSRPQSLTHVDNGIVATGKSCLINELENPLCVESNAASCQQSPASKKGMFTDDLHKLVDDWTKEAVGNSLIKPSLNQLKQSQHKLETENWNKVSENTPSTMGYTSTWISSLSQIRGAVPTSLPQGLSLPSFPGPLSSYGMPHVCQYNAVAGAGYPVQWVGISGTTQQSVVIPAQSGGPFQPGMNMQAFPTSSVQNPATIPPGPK
Sequence of Tyrosine-protein kinase CSK (P41240 2-450 limits assumed): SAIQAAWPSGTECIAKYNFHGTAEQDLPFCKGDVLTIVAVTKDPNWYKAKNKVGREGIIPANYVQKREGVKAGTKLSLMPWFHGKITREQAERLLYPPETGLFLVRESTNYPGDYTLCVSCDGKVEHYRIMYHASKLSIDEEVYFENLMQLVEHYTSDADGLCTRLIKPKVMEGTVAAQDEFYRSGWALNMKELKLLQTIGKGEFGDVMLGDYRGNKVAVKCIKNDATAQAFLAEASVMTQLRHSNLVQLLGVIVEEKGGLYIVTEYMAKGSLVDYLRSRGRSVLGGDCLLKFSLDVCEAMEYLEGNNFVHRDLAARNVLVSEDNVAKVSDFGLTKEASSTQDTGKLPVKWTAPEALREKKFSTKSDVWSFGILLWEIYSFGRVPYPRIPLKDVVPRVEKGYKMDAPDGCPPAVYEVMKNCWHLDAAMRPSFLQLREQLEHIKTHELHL

CCN1CCN(Cc2ccc(NC(=O)c3ccc(C)c(/C=C/c4cnc5[nH]ccc5c4OC)c3)cc2C(F)(F)F)CC1
inhibition [1]: 0.8%
residual activity [2]: 72%
inhibition [3]: 1.8%
% of control [4]: 2.8%
residual activity [5]: 68%
inhibition [6]: 7.3%
inhibition [7]: 3.5%
residual activity [8]: 74%
inhibition [9]: 20.3%
inhibition [10]: 1.4%
inhibition [11]: 100%
residual activity [12]: 0.15%

CCN1CCN(Cc2ccc(NC(=O)c3ccc(C)c(Oc4ccnc5[nH]ccc45)c3)cc2C(F)(F)F)CC1
inhibition [13]: 18.3%
inhibition [14]: 8.7%
inhibition [15]: -2.7%

CNc1cc(Oc2cc(C(=O)Nc3cc(N4CCN(C)CC4)cc(C(F)(F)F)c3)ccc2C)ncn1
inhibition [16]: 15.9%
inhibition [17]: -1.3%
inhibition [18]: -6.9%
inhibition [19]: 11.5%
inhibition [20]: 29.3%
inhibition [21]: 28.2%
